The values below come from ChEMBL document CHEMBL5149972, “Novel Antimalarial Tetrazoles and Amides Active against the Hemoglobin Degradation Pathway in Plasmodium falciparum” (J Med Chem, 2021).

Assay [1] deals with Plasmodium falciparum. Nature of the assay: Antiplasmodial activity against lab-derived ELQ300 resistant Plasmodium falciparum Dd2-PfCytB mutant infected in human RBC assessed as parasite growth inhibition incubated for 72 hrs by SYBR Green dye based fluorescence assay. The assay is classed as functional, organism-based. The settings on record: Erythrocyte.
The test system of assay [2] is Plasmodium falciparum. Nature of the assay: Antiplasmodial activity against lab-derived […] resistant Plasmodium falciparum Dd2-PfeEF2 mutant infected in human RBC assessed as parasite growth inhibition incubated for 72 hrs by SYBR Green dye based fluorescence assay. The assay is classed as functional, organism-based. Conditions: Erythrocyte.
Assay [3] deals with Plasmodium falciparum. Briefly: Antiplasmodial activity against chloroquine resistant Plasmodium falciparum Dd2-GC03 mutant replaced with 3D7 pfcrt sequence at endogenous pfcrt Dd2 locus infected in human RBC assessed as parasite growth inhibition incubated for 72 hrs by SYBR Green dye based fluorescence assay. Format: functional, organism-based. The settings on record: Erythrocyte. A digest of the protocol:
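Gene-edited Dd2 lines with the endogenous pfcrt locus replaced by zinc-finger nuclease editing. Concentration-response curves run with technical duplicates at each concentration; values are the average of two biological replicates, with std dev given where more replicates were collected.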

The subject of assay [4] is Plasmodium falciparum. Nature of the assay: Antiplasmodial activity against asexual blood stage Plasmodium falciparum 3D7 infected in human RBC assessed as parasite growth inhibition incubated for 72 hrs by SYBR Green dye based fluorescence assay. The assay is classed as functional, organism-based. The settings on record: Plasmodium falciparum, 3D7, Erythrocyte, 72 h. A digest of the protocol:
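Blood-stage cultures at 2% hematocrit, human O+ RBCs, RPMI 1640 + 25 mM HEPES, 0.5% Albumax-I, 23 mM bicarbonate, 92 μM hypoxanthine. Start at 0.5% parasitemia; 72 h at 37°C, 5% CO₂; freeze-thaw, then SYBR Green in saponin/Triton lysis buffer, 4 h RT dark; fluorescence ex 485/em 535 nm. 10-point curves, technical duplicates or triplicates, final 0.5% DMSO; four-parameter fit gives EC₅₀; mean ± std dev of biological replicates.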

In assay [5] the test system is Plasmodium falciparum. Briefly: Antiplasmodial activity against chloroquine and pyrimethamine resistant Plasmodium falciparum 7G8 infected in human RBC assessed as parasite growth inhibition incubated for 72 hrs by SYBR Green dye based fluorescence assay. Format: functional, organism-based. Conditions: 7G8, Erythrocyte.
Assay [6] concerns Plasmodium falciparum. Nature of the assay: Antiplasmodial activity against Rac-N-(Pyridin-3-yl(1-(o-tolyl)-1H-tetrazol-5-yl)methyl)-N-(3-(trifluoromethyl)benzyl)Cyclopropanamine resistant Plasmodium falciparum 3D7 clone F2-A10 ring-stage parasite assessed as parasite growth inhibition incubated for 72 hrs by SYBR Green and MitoTracker Deep Red FM dye based flow cytometry. Format: functional, organism-based. A digest of the protocol:
(§1)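 Clonal 3D7-A10 lines recovered after single-step selection; ring stages at 0.2% parasitemia, 1% hematocrit in RPMI-1640 with 0.5% Albumax. 72 h exposure to a 10-point 2-fold dilution series in duplicate with DMSO controls, final DMSO <0.5%. Survival read by flow cytometry, SYBR Green as nuclear stain and MitoTracker Deep Red FM as vital dye. EC₅₀ and EC₉₀ reported with fold shift relative to parental 3D7-A10.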
Background: A flow cytometer gives signals particle by particle.

Assay [7] has as its system Plasmodium falciparum. Nature of the assay: Antiplasmodial activity against Rac-N-(Pyridin-3-yl(1-(o-tolyl)-1H-tetrazol-5-yl)methyl)-N-(3-(trifluoromethyl)benzyl)Cyclopropanamine resistant Plasmodium falciparum 3D7 clone A10 ring-stage parasite assessed as parasite growth inhibition incubated for 72 hrs by SYBR Green and MitoTracker Deep Red FM dye based flow cytometry. The assay is classed as functional, organism-based. A digest of the protocol: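 Resistant clonal lines were tested as ring stages at 0.2% parasitemia and 1% hematocrit in RPMI-1640 with 0.5% Albumax. A 10-point 2-fold dilution series was run in duplicate with DMSO controls, final DMSO <0.5%, for 72 h. Survival was read by flow cytometry with SYBR Green as nuclear stain and MitoTracker Deep Red as vital dye. EC50 and EC90 were derived.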

A short description of assay [8]: Inhibition of hemozoin formation in sorbitol-synchronized early ring stage plasmodium falciparum NF54 trophozoites assessed as fold increase in free heme-Fe level at 3 times EC50 incubated for 32 hrs by flow cytometry analysis. The assay is classed as functional. A digest of the protocol: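 Trophozoites were saponin-released (0.05%), PBS-washed, counted by flow cytometry, then hypotonically lysed and sonicated. Heme was fractionated with HEPES, SDS, pyridine and NaOH and read as Fe(III)heme–pyridine absorbance against a heme standard curve (fg/cell). Three biological replicates; Student's t-test.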

The test system of assay [9] is Plasmodium falciparum. Nature of the assay: Antiplasmodial activity against Rac-N-(Pyridin-3-yl(1-(o-tolyl)-1H-tetrazol-5-yl)methyl)-N-(3-(trifluoromethyl)benzyl)Cyclopropanamine resistant Plasmodium falciparum 3D7 clone F2-H12 ring-stage parasite assessed as parasite growth inhibition incubated for 72 hrs by SYBR Green and MitoTracker Deep Red FM dye based flow cytometry. Format: functional, organism-based. Summed up:
as §1

pEC50: −log10 of the molar value.

In the case of `Cc1ccccc1-n1nnnc1C(c1cccnc1)N(Cc1cccc(C(F)(F)F)c1)C1CC1` (racemic), the pEC50 in the assay on Plasmodium falciparum [1] was 6.07; with Plasmodium falciparum [2], 6.04; in the assay on Plasmodium falciparum [3], 6.05; in the assay on Plasmodium falciparum [4], 6.42; in the assay on Plasmodium falciparum [5], 6.74; in the assay with Plasmodium falciparum [6] (3D7 clone F2-A10, 72 h), 6.08. The pEC50 in the assay with Plasmodium falciparum [7] (3D7 clone A10, 72 h) is 6.52; in the assay with Plasmodium falciparum [9] (3D7 clone F2-H12, 72 h), 6.19. Moreover, the EC90 in the assay with Plasmodium falciparum [6] (3D7 clone F2-A10, time 72 hrs) stood at 1500 nM; in the assay on Plasmodium falciparum [7] (3D7 clone A10, time 72 hrs), 590 nM; in the assay with Plasmodium falciparum [9] (3D7 clone F2-H12, time 72 hrs), 1300 nM. Also, the “fold change (FC)” value in [8] is reported as 6.

What is called pEC50 is the negative decadic logarithm of the EC50, by convention in mol/L. In general, EC90 refers to the point of the concentration-response curve where the effect stands at 90%.
